The text below walks through data of PubChem BioAssay.

SMILES strings stand for the structures. The source made the active and inactive calls.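 Rule for the calls, unless noted: active = fluorescence slope higher than the sample average by over 3 SD (cut at about -0.22 in these data, passing the limit was not always enough); inactive = the rest.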

The nature of assay [1]: inhibitors of TNFa-induced NFkB p65 translocation, primary screen, imaging, HUVEC, MLSMR starter and 10KST1 sets (AID 438;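 active = inhibition above 20% together with a positive visual image hit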;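 note: compound added about 3h40 before a 20 min TNFalpha stimulation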;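 for inhibition: signal is the nuclear over cytoplasmic p65 intensity ratio per well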). To be noted: HUVEC TNFa-induced p65 nuclear translocation; cell count: measured here: nuclei count (cytotoxicity indicator), at 2.08 µM; inhibition: at 2 µM, stronger effect = higher value, 0% TNFa-plus-vehicle, 100% no-TNFa wells.
Assay [2] in a line: inhibitors of E-selectin induction by TNFa, primary screen, imaging, HUVEC, immunofluorescence, MLSMR starter and 10KST1 sets (AID 487;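 active = visually confirmed hit in the image check and inhibition above 20%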;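 for inhibition: signal is fraction of cell area covered by stained E-selectin grains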;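 for nuclei count: 100% = median nuclei count of all wells on the same plate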). As to conditions: HUVEC TNFalpha-induced E-selectin immunofluorescence imaging, at 2 µM; inhibition: stronger effect = higher value; nuclei count: measured here: cell number, toxicity.
Assay [3] can be described thus: DUSP6 inhibitors restoring Erk phosphorylation by chemical complementation, primary imaging in DUSP6-transfected HeLa (AID 609;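 active = compounds giving at least 50% inhibition in the cell-based MKP-3 phosphatase rescue imaging test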;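 for inhibition: phospho-Erk level distribution per well compared with pooled transfected vehicle control wells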). As to conditions: HeLa MKP-3 transfected, phospho-Erk imaging KS statistic, at 10 µM, cells stimulated with TPA for 15 min.
In assay [4] the target is Dual specificity protein phosphatase 6 (Homo sapiens) (UniProt Q16828). The assay is described as above. As to conditions: HeLa MKP-3 transfected, phospho-Erk imaging KS statistic; at 10 µM; stronger effect = higher value; cells stimulated with TPA for 15 min.
Dual specificity protein phosphatase 6 (Homo sapiens), sequence (Q16828 whole entry, looked up): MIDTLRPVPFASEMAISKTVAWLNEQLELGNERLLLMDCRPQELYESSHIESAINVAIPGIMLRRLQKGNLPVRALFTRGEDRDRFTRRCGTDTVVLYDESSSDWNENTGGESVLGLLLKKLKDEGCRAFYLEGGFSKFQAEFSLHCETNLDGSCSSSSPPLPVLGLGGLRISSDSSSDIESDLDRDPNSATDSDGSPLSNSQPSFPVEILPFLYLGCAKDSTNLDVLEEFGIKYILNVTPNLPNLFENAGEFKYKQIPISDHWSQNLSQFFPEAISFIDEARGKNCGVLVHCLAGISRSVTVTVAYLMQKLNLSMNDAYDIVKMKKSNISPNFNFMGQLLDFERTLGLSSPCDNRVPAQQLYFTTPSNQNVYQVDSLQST
The target in assay [5] is Voltage-gated potassium channel subunit beta-2 (Rattus norvegicus) (UniProt P62483). In words: KvBeta enzyme negative modulators, primary screen, biochemical, NADPH fluorescence (AID 622).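 Note: slope of raw intensity against log time taken from 70 to 1610 s.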 As to conditions: recombinant KvBeta, 4-cyanobenzaldehyde reduction, at 10 µM, stronger effect = higher value.
Voltage-gated potassium channel subunit beta-2 (Rattus norvegicus), sequence (P62483 whole entry, looked up): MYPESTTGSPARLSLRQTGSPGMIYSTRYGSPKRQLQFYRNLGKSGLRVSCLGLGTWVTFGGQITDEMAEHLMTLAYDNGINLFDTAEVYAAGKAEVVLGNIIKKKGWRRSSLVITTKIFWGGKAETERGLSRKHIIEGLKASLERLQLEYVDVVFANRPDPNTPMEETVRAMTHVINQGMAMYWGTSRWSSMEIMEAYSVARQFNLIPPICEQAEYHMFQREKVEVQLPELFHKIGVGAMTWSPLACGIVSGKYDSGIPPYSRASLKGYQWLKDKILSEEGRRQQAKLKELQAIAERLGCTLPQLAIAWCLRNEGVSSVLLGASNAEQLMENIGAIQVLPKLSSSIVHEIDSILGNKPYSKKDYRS
Assay [6] shares this target. In words: KvBeta positive modulators, primary screen, biochemical, NADPH fluorescence (AID 623;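 active = NADPH fluorescence slope more negative than the mean of all samples by about 3 SD, 99.7% confidence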;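 note: fluorescence intensity change per second fitted from 20 to 320 s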). To be noted: Recombinant KvBeta, NADPH fluorescence decrease slope, 10 min; at 10 µM; stronger effect = lower value.
Assay [7] addresses Muscarinic acetylcholine receptor M4 (Homo sapiens) (UniProt P08173). Briefly: compounds altering M4/GIRK thallium flux, either direction, primary screen, M4 allosteric agonist project, cell-based, HEK293 M4/GIRK, BTC-AM (AID 625;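 active = fluorescence slope after compound addition differing from the mean of all tested samples at 99.7% confidence, mostly higher but some lower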;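 note: thallium influx through GIRK channels coupled to M4 in HEK293 cells with BTC-AM dye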). To be noted: at 10 µM, actives lie on both sides. A digest of the protocol: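 Material: HEK293 cells with M4 receptor and GIRK channels; Times: cells overnight at 37 °C, BTC-AM loading 1 h, reads 2 min total; Technique: kinetic BTC-AM fluorescence sampled at 1 Hz, 10 s pre-addition baseline; Read-out basis: slope over 15–24 s of trace normalized to starting intensity; Controls: carbachol positive, DMSO negative.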

Assay [8] in a line: inhibitors of larval lipid processing in zebrafish, primary screen, whole organism, PED6 fluorescence, gall bladder and intestine (AID 686;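 active = a full or partial loss of lipid-probe fluorescence in the fish gall bladder, intestine or both, judged by eye; inactive = no fluorescence loss, or compound toxic to the fish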;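 note: larvae 5 to 7 days old with five fish per well; signal comes from phospholipase A2 cleavage of quenched PED6 carried via bile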). To be noted: Zebrafish larvae PED6 lipid processing, fluorescence scoring; screened at 20 µM (by protocol). A digest of the protocol:
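Incubation: overnight exposure of larvae to compound plus PED6 / Test system: live zebrafish larvae aged 5-7 days, whole organism / Amount: 5 larvae per well / Read-out basis: visual per-well fluorescence inhibition score / Signal: visual fluorescence microscopy scoring of gall bladder, gut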

The nature of assay [9]: inhibitors of Chlamydomonas gravitaxis, primary screen, whole organism, Chlamydomonas reinhardtii, WT vs cilia-less mutant, absorbance, 96-well (AID 463189;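 active = inhibition at or above 50% relative to wild type and mutant plate controls; inactive = inhibition below 50%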;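 note: 0% = wild type cc124 cells in DMSO and 100% = ciliumless bld1 mutant cells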). To be noted: OD600 absorbance, 2 days, at 10 µM, stronger effect = higher value.
Where [10] appears, read: measured here: cell density z-score.
The mark [11] stands for this setting: measured here: nuclear c-Myc green intensity z-score.
[12] abbreviates: measured here: nuclear pErk red intensity z-score, stronger effect = higher value.

Muscarinic acetylcholine receptor M4 (Homo sapiens), sequence (P08173 whole entry, looked up): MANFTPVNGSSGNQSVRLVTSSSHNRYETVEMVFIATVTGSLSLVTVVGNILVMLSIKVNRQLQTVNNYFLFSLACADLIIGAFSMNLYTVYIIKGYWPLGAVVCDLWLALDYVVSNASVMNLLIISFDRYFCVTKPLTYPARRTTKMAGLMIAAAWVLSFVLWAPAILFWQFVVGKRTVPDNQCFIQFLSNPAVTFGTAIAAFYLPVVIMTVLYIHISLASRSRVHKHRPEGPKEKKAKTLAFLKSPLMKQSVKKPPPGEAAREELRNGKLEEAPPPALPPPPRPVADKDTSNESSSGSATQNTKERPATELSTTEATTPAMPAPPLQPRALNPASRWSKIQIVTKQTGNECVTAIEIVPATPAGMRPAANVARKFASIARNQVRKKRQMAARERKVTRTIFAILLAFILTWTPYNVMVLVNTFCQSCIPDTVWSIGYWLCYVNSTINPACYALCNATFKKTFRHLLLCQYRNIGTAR

A word on the inhibition: it is the drop in the measured response relative to a control, in per cent. `CCC(=O)N(Cc1cccs1)C1CCOC(C)(C)C1` (configuration not stated): the cell count in assay [1] was found to be 541. In addition, the inhibition in assay [1] is 6.5% (inactive); in [2], 6.3% (inactive); in assay [4] it was 1.9e-07% (inactive); in [9], 11.9% (inactive). This compound also registered a nuclei count in assay [2] of 166%. For the same compound, the figures for the z-score in assay [3] (setting [10]), in assay [3] (setting [11]) and in assay [3] (setting [12]) were 0.577, -0.186 and 0.0071, respectively. In addition, the figures for the fluorescence slope in assay [5] and in [7] were -0.389 (inactive) and 0.00514 (inactive), respectively. Also, in [6], the NADPH fluorescence slope is -3e-05 (inactive). Moreover, in assay [8], the result was inactive.

Turning to `CCCCN(C(=O)CCC(=O)O)C1CC(=O)N(c2ccc(OCCC)cc2)C1=O` (configuration not stated), the cell count in assay [1] was found to be 639. Further, the inhibition in assay [1] was 5.2% (inactive); in assay [2] it was -33% (inactive); in assay [4] it was -9.53% (inactive); in [9], -0.122% (inactive). The nuclei count in assay [2] was 116%. In addition, the z-score was -0.992 in [3] (setting [10]), -0.45 in assay [3] (setting [11]) and -0.105 in assay [3] (setting [12]). The fluorescence slope in assay [5] was -0.464 (inactive); in [7], 0.00463 (inactive). Besides, in assay [6], the NADPH fluorescence slope is -2.3e-05 (inactive). In addition, the result in assay [8] was inactive.

`COc1cc(S(=O)(=O)N2CCN(C)CC2)c(OC)cc1Br`: the cell count in assay [1] was determined as 616. For the same compound, the inhibition is 13.9% (inactive) in assay [1], -43.1% (inactive) in assay [2], 1.63% (inactive) in assay [4] and 21% (inactive) in assay [9]. In assay [2], this compound displayed a nuclei count of 114%. The z-score in [3] (setting [10]) is 0.0206; in [3] (setting [11]) it was -1.18; in [3] (setting [12]), -0.865. Also, the fluorescence slope in [5] was -0.424 (inactive); in [7], 0.00502 (inactive). Further, the NADPH fluorescence slope in assay [6] is -3.6e-05 (inactive). Further, the call in [8] was inactive.

Regarding `C=CCNc1nc(NCc2ccccc2)c(C#N)c2c1CN(C)CC2`, the cell count in assay [1] was found to be 592. The inhibition in assay [1] was -6.3% (inactive); in [2] it was -14.9% (inactive); in [4], -2.09% (inactive); in assay [9] it was 21.1% (inactive). The same compound returned a nuclei count in assay [2] of 156%. Moreover, the values for the z-score in [3] (setting [10]), in assay [3] (setting [11]) and in assay [3] (setting [12]) were 0.516, -0.0927 and 0.356, respectively. Besides, the figures for the fluorescence slope in assay [5] and in [7] were -0.407 (inactive) and 0.00402 (inactive), respectively. In assay [6], the NADPH fluorescence slope was -5.5e-05 (inactive). Besides, in [8], the compound was classed as inactive.

On to `CCCc1nnc(NC(=O)Nc2ccccc2OC)s1`, for which the cell count in assay [1] was 618. Further, the inhibition in [1] was -9.4% (inactive); in assay [2] it was 14.1% (inactive); in [4] it was 42.6% (inactive); in [9], -5.69% (inactive). In addition, the nuclei count in assay [2] came to 100%. In addition, the values for the z-score in assay [3] (setting [10]), in [3] (setting [11]) and in assay [3] (setting [12]) were 1.95, 0.159 and -0.528, respectively. For the same compound, the fluorescence slope in assay [5] is -0.515 (inactive); in assay [7], 0.0109 (inactive). The NADPH fluorescence slope in assay [6] is -4.1e-05 (inactive). Besides, the result in assay [8] was inactive.

In the case of `Cc1cc(C)n(C2CCCCC2OC(=O)c2ccccc2)n1` (configuration not stated), the cell count in assay [1] came out at 526. In addition, the inhibition in [1] is -10% (inactive); in [2] it was -95% (inactive); in assay [4], 9.91% (inactive); in assay [9], -9.73% (inactive). In addition, the nuclei count in assay [2] was determined as 129%. The figures for the z-score in assay [3] (setting [10]), in [3] (setting [11]) and in assay [3] (setting [12]) were -0.506, 0.334 and -1.55, respectively. For the same compound, the results for the fluorescence slope in assay [5] and in [7] were -0.381 (inactive) and 0.00464 (inactive), respectively. Besides, in assay [6], the NADPH fluorescence slope was 2e-06 (inactive). The compound was called inactive in assay [8].

Take `CCOC(=O)CNC(=O)CNC(=O)c1ccc(OCC(C)C)cc1`: the cell count in assay [1] came out at 694. The inhibition was 2.1% (inactive) in assay [1], -9.7% (inactive) in assay [2], -5.81% (inactive) in assay [4] and -6.07% (inactive) in assay [9]. The compound also came in with a nuclei count in [2] of 146%. The z-score in [3] (setting [10]) worked out at 0.797; in assay [3] (setting [11]), 0.341; in [3] (setting [12]), 0.093. The fluorescence slope in assay [5] is -0.458 (inactive); in [7], 0.00522 (inactive). Moreover, the NADPH fluorescence slope in assay [6] was -5.4e-05 (inactive). Further, the outcome in assay [8] was inactive.

For the compound `CCC(=O)Nc1nc2ccccc2n1CCN(C)C`, the cell count in assay [1] was determined as 551. Also, the inhibition was 4.1% (inactive) in [1], -371% (inactive) in assay [2], -1.98% (inactive) in [4] and -5.07% (inactive) in assay [9]. The compound further gave a nuclei count in assay [2] of 131%. Moreover, the z-score was 0.711 in assay [3] (setting [10]), 0.524 in assay [3] (setting [11]) and -0.675 in assay [3] (setting [12]). For the same compound, the fluorescence slope in assay [5] is -0.436 (inactive); in assay [7] it was 0.00568 (inactive). Further, the NADPH fluorescence slope in assay [6] is -1.7e-05 (inactive). For the same compound, the result in assay [8] was inactive.

On to `Cn1c(=O)c2c(nc(NCc3ccc4c(c3)OCO4)n2Cc2ccccc2)n(C)c1=O`, for which, in assay [1], the cell count stood at 656. Also, the inhibition is -20.1% (inactive) in [1], -108% (inactive) in assay [2], -7.93% (inactive) in assay [4] and -2.21% (inactive) in [9]. The compound further registered a nuclei count in assay [2] of 96.2%. Further, the results for the z-score in [3] (setting [10]), in assay [3] (setting [11]) and in assay [3] (setting [12]) were -0.797, -1.34 and -1.17, respectively. In addition, the fluorescence slope in assay [5] is -0.5 (inactive); in assay [7], 0.00776 (inactive). Besides, the NADPH fluorescence slope in assay [6] is -0.000109 (inactive). In addition, in [8], the result was inactive.
